Screens as filed in PubChem BioAssay.
NR3A LBD binder: binders of NR3A ligand-binding domain, primary screen, biophysical, differential scanning fluorimetry, uHTS. 340,000 tested, 2.5% active. NR3A LBD differential scanning fluorimetry, Tm shift; 0% = protein alone, 100% = glycine-bound protein. Tm shift relative to glycine control, % at 25 µM. AID 1259313, 2017;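 active means melting temperature shift of at least 10% of the positive control shift, at one fixed dose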
PAFAH2 FP inh: PAFAH2 enzyme inhibitors, primary screen, biochemical, fluorescence polarization, human. Platelet-activating factor acetylhydrolase 2, cytoplasmic (Homo sapiens), Q99487. recombinant PAFAH2, FP-rhodamine activity probe. inhibition, % at 3.39 µM. 340,000 tested, 0.99% active;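 active means inhibition above the mean over all tested compounds plus 3 SD, cut at about 30% in these data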;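 further: inhibitors block probe labeling of enzyme so polarization drops; 0% = enzyme with DMSO and 100% = wells lacking PAFAH2 protein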
PAFAH1B2 inh: PAFAH1B2 enzyme inhibitors, primary screen, biochemical, fluorescence polarization, human. Platelet-activating factor acetylhydrolase IB subunit alpha2 (Homo sapiens), P68402. recombinant PAFAH1B2, FP-rhodamine activity probe. inhibition, % at 3.39 µM. 340,000 tested, 1.2% active;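 active means inhibition above the mean of all tested compounds plus 3 SD, cut at about 24% in these data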;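 further: 0% = enzyme with DMSO and 100% = wells lacking PAFAH1B2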
PAFAH1B3 inh: PAFAH1B3 enzyme inhibitors, primary screen, biochemical, fluorescence polarization, human | Platelet-activating factor acetylhydrolase IB subunit alpha1 (Homo sapiens), Q15102 | recombinant PAFAH1B3, FP-rhodamine probe | inhibition, % at 3.39 µM | 340,000 tested, 0.28% active;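 active means inhibition above the screen-wide average of all tested compounds plus 3 SD, cut at about 25% in these data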;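 further: 0% = enzyme with DMSO only and 100% = wells lacking PAFAH1B3 protein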
Target sequence (Q15102 whole entry, looked up): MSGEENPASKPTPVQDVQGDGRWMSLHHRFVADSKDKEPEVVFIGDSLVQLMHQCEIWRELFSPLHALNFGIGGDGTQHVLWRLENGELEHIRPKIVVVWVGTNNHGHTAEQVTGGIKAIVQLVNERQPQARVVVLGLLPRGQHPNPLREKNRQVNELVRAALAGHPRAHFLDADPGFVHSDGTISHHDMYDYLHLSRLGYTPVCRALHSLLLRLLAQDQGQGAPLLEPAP
pPAFAH FP inh: pPAFAH enzyme inhibitors, primary screen, biochemical, fluorescence polarization, human. recombinant pPAFAH, FP-rhodamine probe fluorescence polarization. AID 463082, 2010. 330,000 tested, 1.5% active. Platelet-activating factor acetylhydrolase (Homo sapiens), Q13093. inhibition, % at 3.39 µM;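 active means inhibition above the mean inhibition across the screen plus 3 SD, cut at about 25% in these data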;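 further: inhibitors block binding of the rhodamine activity-based probe so polarization drops; 0% = enzyme with DMSO and 100% = wells lacking pPAFAH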
UCH37 inh: inhibitors of human UCH37 deubiquitinase, primary screen, biochemical, Ub-AMC cleavage, fluorescence | Ubiquitin carboxyl-terminal hydrolase isozyme L5 (Homo sapiens), Q9Y5K5 | purified proteasome/UCH37 | inhibition, % (no concentration beside the values) | 330,000 tested, 0.33% active;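 active means mean inhibition over replicate wells above about 20%, limit read from the data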;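 further: 0% = compound-free wells with enzyme and 100% = wells lacking proteasome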
Target sequence (Q9Y5K5 whole entry, looked up): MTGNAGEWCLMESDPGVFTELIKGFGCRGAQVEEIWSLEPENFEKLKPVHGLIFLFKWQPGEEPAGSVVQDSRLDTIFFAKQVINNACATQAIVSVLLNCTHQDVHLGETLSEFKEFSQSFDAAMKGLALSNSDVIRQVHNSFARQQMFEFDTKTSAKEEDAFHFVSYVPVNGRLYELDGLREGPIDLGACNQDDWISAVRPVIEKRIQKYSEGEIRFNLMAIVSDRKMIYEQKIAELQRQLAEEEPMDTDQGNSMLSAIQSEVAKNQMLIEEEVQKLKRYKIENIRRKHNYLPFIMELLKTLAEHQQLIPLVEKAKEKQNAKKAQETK
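system = Proteasome-associated human UCH37 deubiquitinase | amount = 0.15 nM proteasome as dispensed | medium = pH 7.4 Tris-HCl (50 mM) with ovalbumin, ATP-MgCl2, DTT | incubation = 30 min preincubation with enzyme, 25 min cleavage at room temperature | detection = AMC fluorescence 355/460 nm | read-out basis = percent inhibition | controls = no-proteasome and no-compound wells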
pPAFAH FP conf: pPAFAH (PLA2G7) enzyme inhibitors, confirmation, biochemical, fluorescence polarization, human | shares compounds with pPAFAH FP inh | recombinant pPAFAH, FP-Rh probe fluorescence polarization | inhibition, % at 3.39 µM | 2,300 tested, 72% active | AID 463230, 2010;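 active means mean inhibition of the triplicate above the hit cutoff set for the earlier primary screen, cut at about 25% in these data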;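 further: 0% = enzyme with DMSO and 100% = wells lacking pPAFAH enzyme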
* hit, by the source's call; · = no result shown. The list is not random: actives were taken first. Their share in the collection is about 4.8%.

SMILES | NR3A LBD binder | PAFAH2 FP inh | PAFAH1B2 inh | PAFAH1B3 inh | pPAFAH FP inh | UCH37 inh | pPAFAH FP conf
CC(=NNS(=O)(=O)c1ccccc1)c1ccc(NC(=O)C(F)(F)F)cc1 | · | · | · | · | · | 0 | ·
O=C1c2ccccc2C(=O)c2c1ccc1c(=O)n(C3CCCCC3)[nH]c21 | -2 | 13 | 7 | 12 | 3 | 7 | ·
CC(=O)N(CN1C(=O)c2ccccc2C1=O)c1ccccc1 | -1 | -6 | 5 | -1 | 1 | 1 | ·
Cc1cccc(N=C2NC(=O)/C(=C/C=C/c3ccco3)S2)c1C | 0 | 48* | 9 | 9 | 71* | 9 | 66*
CCOC(=O)C=c1sc(=Cc2ccc(C#N)cc2)c(=O)n1CC(=O)Nc1cccc(C)c1C | · | · | · | · | · | -3 | ·
CCOC(=O)c1c(C)[nH]c(N=Nc2cc(C(=O)O)cc(C(=O)O)c2)c1C | -1 | 6 | -3 | 8 | 35* | 24* | 2
CN1C(=c2sc(=C3C(=O)N(c4ccccc4)NC3=Nc3ccccc3)n(C)c2=O)C(C)(C)c2ccccc21 | · | · | · | · | · | 5 | ·
Cc1ccc(C(=O)CSc2nnc(-c3c[nH]c4ccccc34)o2)cc1 | 2 | 1 | 1 | 6 | 48* | 3 | 3
C[C@H]1CN([C@@H](C)CO)C(=O)Cc2cc(NS(=O)(=O)c3ccc(Cl)cc3)ccc2O[C@@H]1CN(C)C(=O)Nc1cccc2ccccc12 | -1 | 16 | 12 | 13 | 49* | 3 | 54*
COc1ccc(-n2cccc2/C=C2\C(=N)N3N=C(c4ccco4)SC3=NC2=O)cc1 | 4 | 27 | 0 | -7 | 47* | 10 | 63*
O=C1c2cc(Br)ccc2N(Cc2ccc(Br)cc2)S(=O)(=O)C1c1cc(Cl)c(Cl)cc1[N+](=O)[O-] (centres undefined) | -3 | 54* | 44* | 20 | 45* | · | 55*
CCCCC(=Nc1ccc(N)cc1)C1=C(O)C(C(=O)OC)C(C)(C)CC1=O (centres undefined) | -2 | 10 | 10 | 14 | 38* | 4 | 8
Clc1cccc(CONC=Nc2ncnc3sccc23)c1 | · | · | · | · | · | -2 | ·
CNS(=O)(=O)c1cccc(C(=O)OCC(=O)Nc2ccc(Cl)cn2)c1 | -3 | 21 | 0 | 6 | 6 | 0 | ·
COc1ccc(C=c2sc3nc(-c4ccccc4OC)nn3c2=O)c(OC)c1 | · | · | · | · | · | 4 | ·
COc1cccc2cc(C(=O)CS(=O)(=O)c3ccc(C(C)(C)C)cc3)c(=O)oc12 | -3 | 15 | 42* | 4 | 52* | 2 | 35*
O=C(/C=C/c1ccco1)OCC(=O)c1ccc(OC(F)F)cc1 | -2 | 3 | 2 | 6 | 55* | 3 | 8
CC(=NNC(=O)c1c(Cl)cnn1C)c1ccc(NC(=O)c2ccncc2)cc1 | · | · | · | · | · | -54 | ·
CC(=O)N1CCN(c2ccc(Nc3ncnc4c3oc3ccccc34)cc2)CC1 | -16 | -6 | 0 | 5 | 69* | 4 | 67*
CCOC(=O)N1CCN(C(=O)c2ccc3c(=O)n4c(nc3c2)CCCCC4)CC1 | -2 | · | · | · | 56* | 29* | 1
COc1ccc(C)cc1Nc1n[n+](-c2ccccc2)c(-c2c(Cl)cccc2Cl)s1 | -5 | · | · | · | 53* | 6 | 53*
O=C(NNC(=O)c1ccncc1)Nc1ccc([N+](=O)[O-])cc1 | -23 | 0 | 1 | 3 | -4 | · | ·
CC(OC(=O)c1ccc(Cl)cc1)C(=O)NCc1ccc2c(c1)OCO2 (centres undefined) | 2 | 7 | 5 | 7 | 54* | 0 | 2
CC1=C(C(=O)OCc2ccccc2)C(c2ccc(-c3ccccc3)cc2)NC(=O)N1CCCCCC(=O)O (centres undefined) | -4 | 11 | 4 | 4 | 46* | 2 | 41*
CCOC(=O)c1c(NC(=O)/C=C/C(=O)O)sc(C)c1-c1ccc(Cl)cc1 | -3 | -3 | 2 | 2 | 44* | 11 | 40*
SMILES | NR3A LBD binder | PAFAH2 FP inh | PAFAH1B2 inh | PAFAH1B3 inh | pPAFAH FP inh | UCH37 inh | pPAFAH FP conf
COc1ccccc1/C=C/C=NN1CCN(Cc2cccc3ccccc23)CC1 | · | · | · | · | · | 6 | ·
Cc1nn(C)c(C(=O)Nc2ccc3c(c2)OCO3)c1[N+](=O)[O-] | 1 | 10 | 7 | -3 | · | 4 | ·
OC1(c2ccc(Cl)cc2)CCN(Cc2cn[nH]c2-c2ccc(F)cc2)CC1 | 1 | 10 | 3 | -1 | 58* | · | 0
CC(=O)c1sc(NN=Cc2ccc(C)cc2)nc1C | · | · | · | · | · | -5 | ·
CCCCNC(=O)c1c(N)n(N=Cc2ccccn2)c2nc3ccccc3nc12 | · | · | · | · | · | 6 | ·
N#C/C(=C\c1ccc([N+](=O)[O-])o1)C(=O)Nc1ccc(F)cc1 | -4 | 9 | 1 | 7 | 44* | -1 | 24
CC(/C=C/c1ccccc1)=NNC(=O)C(O)c1ccccc1 (centres undefined) | · | · | · | · | · | 0 | ·
CC(=NNc1nc2ccccc2[nH]1)c1ccc(Cl)s1 | · | · | · | · | · | -44 | ·
COc1ccc(C)cc1N(CC(=O)NN=Cc1ccccc1C(=O)O)S(=O)(=O)c1ccccc1 | · | · | · | · | · | 3 | ·
CCOC(=O)Cc1cc(=O)n2[nH]c(-c3ccc(Cl)cc3)cc2n1 | 2 | 19 | 5 | 3 | 35* | -3 | 8
O=c1cccccc1NCc1ccccc1 | 3 | 1 | 3 | 0 | 18 | 5 | ·
CCOc1cc(C(=S)N2CCOCC2)ccc1OS(=O)(=O)c1ccc(OC)cc1 | 2 | -1 | 1 | 6 | 3 | 1 | ·
COC(=O)C(=Nc1ccccc1)/C(C(=O)C(=O)N(C)c1ccccc1)=C(/O)c1ccccc1 | · | · | · | · | · | 8 | ·
CCSc1nnc(NC(=O)CSc2sc3c(O)cc(=O)[nH]c3c2C#N)s1 | 2 | 50* | 29* | 17 | 39* | 6 | 35*
CCOc1ccc(/C=C/C(=O)c2cc(Br)ccc(=O)c2O)cc1 | -18 | 16 | -2 | 11 | 38* | 6 | 28*
ON=Cc1ccc(-c2ccccc2OC(F)(F)F)o1 | · | · | · | · | · | 1 | ·
O=C(O)Cc1ccc(N=Nc2c(O)c(C(=O)O)cc3ccccc23)cc1 | 1 | 24 | 4 | 8 | 67* | 19 | 34*
Nc1ccc(O)c2c1C(=O)c1ccccc1C2=O | -25 | 82* | 55* | 44* | 83* | · | 46*
Cc1cc(NS(=O)(=O)c2ccc(NC(=S)NC(=O)c3cccc(S(=O)(=O)N(C)C)c3)cc2)no1 | 1 | 11 | 2 | 12 | -2 | 2 | ·
O=C(Nc1cccc(F)c1)Nc1ccc(Cl)cn1 | 8 | -12 | -1 | 7 | 3 | 3 | ·
COc1ccc([N+](=O)[O-])cc1NC(=O)Nc1ccc(OC)c(OC)c1 | -6 | -11 | 4 | 4 | 9 | 6 | ·
O=C(Cn1cnc2c(nnn2Cc2ccc(Cl)cc2)c1=O)c1ccccc1 | -3 | -1 | 2 | 2 | 1 | 0 | ·
CCCCCCC[C@@H](C/C=C/CCC(=O)N(C)C/C(=C/Cl)C/C(=C\C(=O)N1C[C@H](O)CC1=O)OC)OC | -12 | 2 | 5 | 5 | 41* | 5 | 37*
